ChEMBL document CHEMBL5058577, “EUbOPEN Chemogenomics Library 2 (Multiplex)” (2022)

Tested on: Fibroblast
Experiment: Multiplex assay against human fibroblast
Format: toxicity, cell-based
Procedure, shortened: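 With compound added, live cells were imaged on a CQ1 microscope at 37°C and 5% CO2; staining with Hoechst33342, BioTracker Green Microtubule Cytoskeleton Dye, MitoTracker Red and Annexin V Alexa Fluor 680 had been done at seeding. The CellPathfinder machine-learning gating scheme split cells into Hoechst high-intensity objects or normal cells, normal cells into healthy, pyknosed or fragmented nuclei, and pyknosed cells into mitotic or apoptotic. The tubulin, mitochondrial-mass and membrane-permeability phenotypes are per cents of healthy-nucleus cells.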

[1] = 12 h, 1 µM, compound concentration 1 uM, replicate 1
[2] = 12 h, 1 µM, compound concentration 1 uM, replicate 2
[3] = 12 h, 10 µM, compound concentration 10 uM, replicate 1
[4] = 12 h, 10 µM, compound concentration 10 uM, replicate 2
[5] = 24 h, 1 µM, compound concentration 1 uM, replicate 1
[6] = 24 h, 1 µM, compound concentration 1 uM, replicate 2
[7] = 24 h, 10 µM, compound concentration 10 uM, replicate 1
[8] = 24 h, 10 µM, compound concentration 10 uM, replicate 2
[9] = 48 h, 1 µM, compound concentration 1 uM, replicate 1
[10] = 48 h, 1 µM, compound concentration 1 uM, replicate 2
[11] = 48 h, 10 µM, compound concentration 10 uM, replicate 1
[12] = 48 h, 10 µM, compound concentration 10 uM, replicate 2

Cc1ccc(F)cc1C(=O)Nc1ccc(C(=O)N2Cc3cccn3Cc3ccccc32)c(Cl)c1 [LIXIVAPTAN]
Population Apoptotic (%) [1]: 40%
Population Fragmented Nuclei (%) [1]: 11%
Population Healthy Nuclei (%) [1]: 73%
Population Hoechst High Intensity Objects (%) [1]: 5%
Population Membrane Permeable-Phenotype (%) [1]: 0%
Population Mitochondria Different-Phenotype (%) [1]: 3%
Population Mitotic Cells (%) [1]: 59%
Population Normal (%) [1]: 94%
Population Pyknosed Nuclei (%) [1]: 15%
Population Tubulin-Different-Phenotype (%) [1]: 28%
Total Cell Count [1]: 186
Population Apoptotic (%) [2]: 50%
Population Fragmented Nuclei (%) [2]: 30%
Population Healthy Nuclei (%) [2]: 47%
Population Hoechst High Intensity Objects (%) [2]: 3%
Population Membrane Permeable-Phenotype (%) [2]: 1%
Population Mitochondria Different-Phenotype (%) [2]: 9%
Population Mitotic Cells (%) [2]: 50%
Population Normal (%) [2]: 96%
Population Pyknosed Nuclei (%) [2]: 21%
Population Tubulin-Different-Phenotype (%) [2]: 38%
Total Cell Count [2]: 117
Population Apoptotic (%) [3]: 34%
Population Fragmented Nuclei (%) [3]: 18%
Population Healthy Nuclei (%) [3]: 58%
Population Hoechst High Intensity Objects (%) [3]: 0%
Population Membrane Permeable-Phenotype (%) [3]: 2%
Population Mitochondria Different-Phenotype (%) [3]: 5%
Population Mitotic Cells (%) [3]: 65%
Population Normal (%) [3]: 99%
Population Pyknosed Nuclei (%) [3]: 23%
Population Tubulin-Different-Phenotype (%) [3]: 62%
Total Cell Count [3]: 137
Population Apoptotic (%) [4]: 31%
Population Fragmented Nuclei (%) [4]: 27%
Population Healthy Nuclei (%) [4]: 46%
Population Hoechst High Intensity Objects (%) [4]: 5%
Population Membrane Permeable-Phenotype (%) [4]: 6%
Population Mitochondria Different-Phenotype (%) [4]: 10%
Population Mitotic Cells (%) [4]: 68%
Population Normal (%) [4]: 94%
Population Pyknosed Nuclei (%) [4]: 25%
Population Tubulin-Different-Phenotype (%) [4]: 72%
Total Cell Count [4]: 179
Population Apoptotic (%) [5]: 50%
Population Fragmented Nuclei (%) [5]: 12%
Population Healthy Nuclei (%) [5]: 73%
Population Hoechst High Intensity Objects (%) [5]: 1%
Population Membrane Permeable-Phenotype (%) [5]: 1%
Population Mitochondria Different-Phenotype (%) [5]: 0%
Population Mitotic Cells (%) [5]: 50%
Population Normal (%) [5]: 98%
Population Pyknosed Nuclei (%) [5]: 14%
Population Tubulin-Different-Phenotype (%) [5]: 33%
Total Cell Count [5]: 172
Population Apoptotic (%) [6]: 32%
Population Fragmented Nuclei (%) [6]: 33%
Population Healthy Nuclei (%) [6]: 43%
Population Hoechst High Intensity Objects (%) [6]: 3%
Population Membrane Permeable-Phenotype (%) [6]: 5%
Population Mitochondria Different-Phenotype (%) [6]: 5%
Population Mitotic Cells (%) [6]: 67%
Population Normal (%) [6]: 96%
Population Pyknosed Nuclei (%) [6]: 23%
Population Tubulin-Different-Phenotype (%) [6]: 52%
Total Cell Count [6]: 126
Population Apoptotic (%) [7]: 25%
Population Fragmented Nuclei (%) [7]: 19%
Population Healthy Nuclei (%) [7]: 63%
Population Hoechst High Intensity Objects (%) [7]: 0%
Population Membrane Permeable-Phenotype (%) [7]: 2%
Population Mitochondria Different-Phenotype (%) [7]: 8%
Population Mitotic Cells (%) [7]: 75%
Population Normal (%) [7]: 99%
Population Pyknosed Nuclei (%) [7]: 17%
Population Tubulin-Different-Phenotype (%) [7]: 63%
Total Cell Count [7]: 142
Population Apoptotic (%) [8]: 51%
Population Fragmented Nuclei (%) [8]: 26%
Population Healthy Nuclei (%) [8]: 51%
Population Hoechst High Intensity Objects (%) [8]: 5%
Population Membrane Permeable-Phenotype (%) [8]: 11%
Population Mitochondria Different-Phenotype (%) [8]: 12%
Population Mitotic Cells (%) [8]: 48%
Population Normal (%) [8]: 94%
Population Pyknosed Nuclei (%) [8]: 22%
Population Tubulin-Different-Phenotype (%) [8]: 82%
Total Cell Count [8]: 174
Population Apoptotic (%) [9]: 63%
Population Fragmented Nuclei (%) [9]: 18%
Population Healthy Nuclei (%) [9]: 68%
Population Hoechst High Intensity Objects (%) [9]: 8%
Population Membrane Permeable-Phenotype (%) [9]: 0%
Population Mitochondria Different-Phenotype (%) [9]: 3%
Population Mitotic Cells (%) [9]: 36%
Population Normal (%) [9]: 91%
Population Pyknosed Nuclei (%) [9]: 13%
Population Tubulin-Different-Phenotype (%) [9]: 28%
Total Cell Count [9]: 181
Population Apoptotic (%) [10]: 50%
Population Fragmented Nuclei (%) [10]: 37%
Population Healthy Nuclei (%) [10]: 40%
Population Hoechst High Intensity Objects (%) [10]: 0%
Population Membrane Permeable-Phenotype (%) [10]: 4%
Population Mitochondria Different-Phenotype (%) [10]: 11%
Population Mitotic Cells (%) [10]: 50%
Population Normal (%) [10]: 99%
Population Pyknosed Nuclei (%) [10]: 21%
Population Tubulin-Different-Phenotype (%) [10]: 53%
Total Cell Count [10]: 111
Population Apoptotic (%) [11]: 70%
Population Fragmented Nuclei (%) [11]: 25%
Population Healthy Nuclei (%) [11]: 62%
Population Hoechst High Intensity Objects (%) [11]: 2%
Population Membrane Permeable-Phenotype (%) [11]: 0%
Population Mitochondria Different-Phenotype (%) [11]: 13%
Population Mitotic Cells (%) [11]: 29%
Population Normal (%) [11]: 97%
Population Pyknosed Nuclei (%) [11]: 11%
Population Tubulin-Different-Phenotype (%) [11]: 69%
Total Cell Count [11]: 149
Population Apoptotic (%) [12]: 73%
Population Fragmented Nuclei (%) [12]: 36%
Population Healthy Nuclei (%) [12]: 51%
Population Hoechst High Intensity Objects (%) [12]: 5%
Population Membrane Permeable-Phenotype (%) [12]: 6%
Population Mitotic Cells (%) [12]: 26%
Population Normal (%) [12]: 94%
Population Tubulin-Different-Phenotype (%) [12]: 78%
Total Cell Count [12]: 170
